Structures are written as SMILES. Bounds are passed on as bounds.

Experiment [1] concerns the target T1, Growth hormone secretagogue receptor type 1 (Homo sapiens, UniProt Q92847). Nature of the experiment: In vitro effective concentration against human growth hormone secretagogues. It counts as functional. The method, boiled down:
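Cell-based FLIPR functional assay in H4 glioma cells in which expression of the endogenous human GHS receptor is enhanced by RAGE-activation. Agonism is read as intracellular calcium mobilization with a calcium-sensitive fluorescent probe, and EC50 is derived from the response.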

The target in experiment [2] is T1, Growth hormone secretagogue receptor type 1. Kind of experiment: Maximum intrinsic activity against human growth hormone secretagogues at a concentration of 10 uM. In kind it is functional.
The test system of experiment [3] is Rattus norvegicus. Nature of the experiment: Percent of plasma growth hormone increase at an IV dose of 5.23 lmol/kg. In kind it is functional. The method, boiled down:
(§1)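 Anesthetized rats (treatment stabilizes baseline plasma GH near 60 ng/mL) were given drug or vehicle (10% ethanol, 0.09% saline V/V) IV at 10 mL/kg, five rats per group. Blood was drawn from the abdominal aorta 15 min later for plasma GH. The result is expressed as % increase over the vehicle group, or as rats exceeding a 100% increase.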

Experiment [4] is filed under the species Rattus norvegicus. Nature of the experiment: Number of rats with greater than 100% growth hormone increase over the control group, there are five rats in both control and compound treated groups. In kind it is functional. The method, boiled down:
as §1

Experiment [5] addresses T1, Growth hormone secretagogue receptor type 1. Kind of experiment: In vivo effective concentration against human growth hormone secretagogues. In kind it is functional, organism-based, Rattus norvegicus.
The species entered for experiment [6] is Rattus norvegicus. Nature of the experiment: Number of rats with greater than 100% GH increase over the controlgroup, there are five rats in both control and compound treated groups. In kind it is functional. In a few lines:
as §1

Experiment [7] addresses T1, Growth hormone secretagogue receptor type 1. Kind of experiment: In vitro effective concentration against human growth hormone secretagogues.

T1 sequence (Q92847 whole entry): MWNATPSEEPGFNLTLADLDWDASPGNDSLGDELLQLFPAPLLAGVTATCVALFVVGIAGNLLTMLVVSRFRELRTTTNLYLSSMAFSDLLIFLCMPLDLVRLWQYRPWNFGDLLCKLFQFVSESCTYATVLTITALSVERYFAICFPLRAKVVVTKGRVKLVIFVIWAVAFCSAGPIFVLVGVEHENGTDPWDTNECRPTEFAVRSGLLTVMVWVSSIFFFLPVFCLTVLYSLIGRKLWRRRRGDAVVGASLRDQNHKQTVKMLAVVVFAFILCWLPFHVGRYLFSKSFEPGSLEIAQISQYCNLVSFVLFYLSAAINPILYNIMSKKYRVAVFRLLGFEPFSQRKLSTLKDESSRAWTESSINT

What is called EC50 is the midpoint of the concentration-response curve. A lower EC50 goes with greater potency. `CC(C)N(CCNC(=O)C1c2ccc(OCc3ccccc3)cc2CCN1S(=O)(=O)N(C)C)C(C)C` (configuration not stated) came in with an EC50 in experiment [1] of 21 nM. Still for that read-out and setting: the result for `CC(C)N(CCNC(=O)C1c2ccc(OCc3ccccc3)cc2CCN1C(=O)OC1CCCCC1)C(C)C` (configuration not stated) reads 4.9 nM; that for `CSc1ccc(Oc2ccc3c(c2)CCN(C(=O)OC(C)(C)C)C3C(=O)NCCN(C(C)C)C(C)C)cc1` (configuration not stated), 2.4 nM. In the case of `CC(C)N(CCNC(=O)C1c2ccc(OCc3ccccc3)cc2CCN1S(=O)(=O)Cc1ccccc1)C(C)C` (configuration not stated), in experiment [1], the EC50 is 7.3 nM. This EC50 lies about 3-fold higher than the previous one. `CC(C)N(CCNC(=O)C1c2ccc(OCc3ccccc3)cc2CCN1C(=O)Nc1ccccc1)C(C)C` (configuration not stated) came in with an Activity in experiment [2] of 43%.

Regarding `CC(C)NCCNC(=O)C1c2ccc(OCc3ccccc3)cc2CCN1C(=O)OC(C)(C)C` (configuration not stated), the EC50 in experiment [1] was 219 nM. On the same count and under the same terms, under `CC(C)N(CCNC(=O)C1c2ccc(OCc3ccccc3)cc2CCN1C(=O)OCc1ccccc1)C(C)C` (configuration not stated) stands 27 nM; under `CC(C)N(CCNC(=O)C1c2ccc(Oc3cccc(F)c3)cc2CCN1C(=O)OC(C)(C)C)C(C)C` (configuration not stated), 4.3 nM; under `CCN(CC)CCNC(=O)C1c2ccc(OCc3ccccc3)cc2CCN1C(=O)OC(C)(C)C` (configuration not stated), 19.6 nM. In experiment [1], `CC(C)N(CCNC(=O)C1c2ccc(OCc3ccccc3)cc2CCN1C(=O)Cc1ccccc1F)C(C)C` (configuration not stated) returned an EC50 of 43 nM. This EC50 lies about 2.2-fold higher than the previous one. Still for that read-out and setting: under `CC(=O)Nc1cccc(Oc2ccc3c(c2)CCN(C(=O)OC(C)(C)C)C3C(=O)NCCN(C(C)C)C(C)C)c1` (configuration not stated) stands 12 nM; under `CC(=O)C(C(=O)N1CCc2cc(OCc3ccccc3)ccc2C1C(=O)NCCN(C(C)C)C(C)C)c1ccccc1` (configuration not stated), 9.2 nM; under `CC(C)N(CCNC(=O)C1c2ccc(OCc3ccccc3)cc2CCN1C(=O)c1ccccc1)C(C)C` (configuration not stated), 7.6 nM. On the same count and under the same terms, under `COc1ccc(CC(=O)N2CCc3cc(OCc4ccccc4)ccc3C2C(=O)NCCN(C(C)C)C(C)C)cc1` (configuration not stated) stands 45 nM; under `CC(C)N(CCNC(=O)C1c2ccc(OCc3ccccc3)cc2CCN1C(=O)CC(C)(C)C)C(C)C` (configuration not stated), 20.9 nM. Same read-out and setting: under `CC(=O)c1ccccc1C(=O)N1CCc2cc(OCc3ccccc3)ccc2C1C(=O)NCCN(C(C)C)C(C)C` (configuration not stated) stands 7.3 nM. The compound `CC(C)N(CCNC(=O)C1c2ccc(Oc3ccccc3)cc2CCN1C(=O)OC(C)(C)C)C(C)C` (single isomer, unassigned; form 2) returned an Increase in the experiment with Rattus norvegicus [3] of 1283%. The EC50 in experiment [1] and in experiment [5] was 0.46 nM in each case. Further, the Responder in the experiment listed under Rattus norvegicus [4] came to 5 rats.

With `CN(C)CCNC(=O)C1c2ccc(OCc3ccccc3)cc2CCN1C(=O)OC(C)(C)C` (configuration not stated), the Activity in experiment [2] worked out at 46%. The compound `CC(C)N(CCNC(=O)C1c2ccc(Oc3ccc(C(F)(F)F)cc3)cc2CCN1C(=O)OC(C)(C)C)C(C)C` (configuration not stated) registered an EC50 in experiment [1] of 2.3 nM. This counts as single-digit nanomolar. Same read-out and setting: under `CC(C)N(C)CCNC(=O)C1c2ccc(OCc3ccccc3)cc2CCN1C(=O)OC(C)(C)C` (configuration not stated) stands 41 nM. On the same count and under the same terms, under `CC(C)N(CCNC(=O)C1c2ccc(OCc3ccccc3)cc2CCN1S(=O)(=O)c1ccccc1)C(C)C` (configuration not stated) stands 21 nM; under `COc1ccccc1CC(=O)N1CCc2cc(OCc3ccccc3)ccc2C1C(=O)NCCN(C(C)C)C(C)C` (configuration not stated), 2.1 nM; under `CC(C)N(CCNC(=O)C1c2ccc(OCc3ccccc3)cc2CCN1C(=O)NC(C)(C)C)C(C)C` (configuration not stated), 14.4 nM. On the same count and under the same terms, under `CC(C(=O)N1CCc2cc(OCc3ccccc3)ccc2C1C(=O)NCCN(C(C)C)C(C)C)c1ccccc1` (configuration not stated) stands 3.4 nM; under `CC(C)N(CCNC(=O)C1c2ccc(Oc3cccc(C(F)(F)F)c3)cc2CCN1C(=O)OC(C)(C)C)C(C)C` (configuration not stated), 1.5 nM. Compound `CC(C)N(CCNC(=O)C1c2ccc(Oc3ccc(C=O)cc3)cc2CCN1C(=O)OC(C)(C)C)C(C)C` (configuration not stated) yielded an EC50 in experiment [1] of 1.4 nM. The same measure, in the same setting: the result for `CC(C)N(CCNC(=O)C1c2ccc(OCc3ccccc3)cc2CCN1C(=O)OC(C)(C)C)C(C)C` (configuration not stated) reads 11.7 nM; that for `COc1cccc(Oc2ccc3c(c2)CCN(C(=O)OC(C)(C)C)C3C(=O)NCCN(C(C)C)C(C)C)c1` (configuration not stated), 0.46 nM. On the same count and under the same terms, the result for `CC(C)N(CCNC(=O)C1c2ccc(Oc3ccccc3)cc2CCN1C(=O)OC(C)(C)C)C(C)C` (single isomer, unassigned; form 1) reads 7.6 nM; that for `CC(C)N(CCNC(=O)C1c2ccc(OCc3ccccc3)cc2CCN1C(=O)OC(C)(C)C#N)C(C)C` (configuration not stated), 9.8 nM; that for `COc1cccc(CC(=O)N2CCc3cc(OCc4ccccc4)ccc3C2C(=O)NCCN(C(C)C)C(C)C)c1` (configuration not stated), 6.4 nM. With `CC(C)N(CCNC(=O)C1c2ccc(OCc3ccccc3)cc2CCN1C(=O)c1ccccc1F)C(C)C` (configuration not stated), it took 17.8 nM to reach a half-maximal effect in experiment [1] (EC50). Still for that read-out and setting: under `CC(C)(CN)CNC(=O)C1c2ccc(OCc3ccccc3)cc2CCN1C(=O)OC(C)(C)C` (configuration not stated) stands 257 nM. For the compound `CCOc1ccccc1C(=O)N1CCc2cc(OCc3ccccc3)ccc2C1C(=O)NCCN(C(C)C)C(C)C` (configuration not stated), the Activity in experiment [2] amounted to 30%. On the same count and under the same terms, under `CC(C)(N)CNC(=O)C1c2ccc(OCc3ccccc3)cc2CCN1C(=O)OC(C)(C)C` (configuration not stated) stands 47%. On to `CC(C)N(CCNC(=O)C1c2ccc(OCc3ccccc3)cc2CCN1C(=O)C(O)c1ccccc1)C(C)C` (configuration not stated), for which a half-maximal response in experiment [1] (EC50) required 39 nM. On the same count and under the same terms, under `CC(C)N(CCNC(=O)C1c2ccc(OCc3ccccc3)cc2CCN1C(=O)Cc1ccccc1)C(C)C` (configuration not stated) stands 9 nM. Same read-out and setting: under `CC(=O)NC(C(=O)N1CCc2cc(OCc3ccccc3)ccc2C1C(=O)NCCN(C(C)C)C(C)C)c1ccccc1` (configuration not stated) stands 19.7 nM; under `CC(C)N(CCNC(=O)C1c2ccc(Oc3ccccc3)cc2CCN1C(=O)OC(C)(C)C)C(C)C` (stereo in doubt; 12a), 0.49 nM. `CC(C)N(CCNC(=O)C1c2ccc(OCc3ccccc3)cc2CCN1C(=O)OC(C)(C)C(=O)N(C)C)C(C)C` (configuration not stated) registered an EC50 in experiment [1] of 0.85 nM. In turn, `CC(C)N(CCNC(=O)C1c2ccc(Oc3cccc([N+](=O)[O-])c3)cc2CCN1C(=O)OC(C)(C)C)C(C)C` (configuration not stated) displayed an EC50 in experiment [1] of 0.66 nM. The EC50 values of the last two compounds are within 1.5-fold of each other.

For the compound `CC(C)N(CCNC(=O)C1c2ccc(Oc3ccc(Cl)cc3)cc2CCN1C(=O)OC(C)(C)C)C(C)C` (configuration not stated), in experiment [1], the EC50 is 0.73 nM. In the case of `CC(=O)C(C)(C)OC(=O)N1CCc2cc(OCc3ccccc3)ccc2C1C(=O)NCCN(C(C)C)C(C)C` (configuration not stated), the Increases in the experiment with Rattus norvegicus [3] is 666%. The same compound returned a Responder in the experiment listed under Rattus norvegicus [6] of 5 rats. For the same compound, the EC50 in experiment [1] and in experiment [7] was 2 nM each time. `CC(=O)N1CCc2cc(OCc3ccccc3)ccc2C1C(=O)NCCN(C(C)C)C(C)C` (configuration not stated): the EC50 in experiment [1] turned out to be 257 nM. Compound `CC(C)N(CCNC(=O)C1c2ccc(OCc3ccccc3)cc2CCN1C(=O)CCc1ccccc1)C(C)C` (configuration not stated) came in with an EC50 in experiment [1] of 26.7 nM. On the same count and under the same terms, the result for `CC(C)N(CCNC(=O)C1c2ccc(OCc3ccccc3)cc2CCN1C(=O)C(CO)c1ccccc1)C(C)C` (configuration not stated) reads 5.6 nM. With `COC(=O)C(C)(C)OC(=O)N1CCc2cc(OCc3ccccc3)ccc2C1C(=O)NCCN(C(C)C)C(C)C` (configuration not stated), the Increase with Rattus norvegicus [3] is 746%. Moreover, in the experiment listed under Rattus norvegicus [6], the Responder came out at 5 rats. The EC50 in experiment [1] and in experiment [7] was 1.5 nM throughout. Regarding `CCCOC(=O)N1CCc2cc(OCc3ccccc3)ccc2C1C(=O)NCCN(C(C)C)C(C)C` (configuration not stated), the EC50 in experiment [1] is 3.4 nM. On to `CC(C)N(CCNC(=O)C1c2ccc(OCc3ccccc3)cc2CCN1C(=O)Oc1ccccc1)C(C)C` (configuration not stated), for which the Activity in experiment [2] was less than 5%. For `CC(C)N(CCNC(=O)C1c2ccc(OCc3ccccc3)cc2CCN1C(=O)N(C)C)C(C)C` (configuration not stated), in experiment [1], the EC50 was 190 nM. In the case of `CCCCS(=O)(=O)N1CCc2cc(OCc3ccccc3)ccc2C1C(=O)NCCN(C(C)C)C(C)C` (configuration not stated), the Activity in experiment [2] was found to be 50%. Same read-out and setting: the result for `CC(C)N(CCNC(=O)C1c2ccc(OCc3ccccc3)cc2CCN1S(C)(=O)=O)C(C)C` (configuration not stated) reads 47%; that for `CC(C)N(CCNC(=O)C1c2ccc(OCc3ccccc3)cc2CCN1C(=O)C(C)(C)C)C(C)C` (configuration not stated), 50%.

As for `CC(C)N(CCNC(=O)C1c2ccc(OCc3ccccc3)cc2CCN1C(=O)CCCc1ccccc1)C(C)C` (configuration not stated), in experiment [1], the EC50 was 13.1 nM. `COc1ccc(Oc2ccc3c(c2)CCN(C(=O)OC(C)(C)C)C3C(=O)NCCN(C(C)C)C(C)C)cc1` (configuration not stated) registered an Increase with Rattus norvegicus [3] of 172%. In the experiment filed under Rattus norvegicus [6], the Responder was found to be 4 rats. The EC50 in experiment [1] and in experiment [7] was 0.49 nM each time.

These data come from ChEMBL document CHEMBL1142646, “Tetrahydroisoquinoline 1-carboxamides as growth hormone secretagogues” (Bioorg Med Chem Lett, 2005).
